Source: ChEMBL document CHEMBL1155661, “Bioactive steroids from the whole herb of Euphorbia chamaesyce” (J Nat Prod, 2000)

Columns and labels:
Assay type in all cases: cell-based
Raji [1] = test: Inhibition of 12-O-tetradecanoylphorbol-13-acetate induced EBV-early antigen activation in human Raji cells assessed as EA induction at 10 molar ratio by immunofluorescence assay relative to TPA; design: scale not given: the % may be the effect or the level left; conditions: human gammaherpesvirus 4
Method in brief: (§1)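 Cells at 1 × 10⁶/mL were incubated 48 h at 37 °C with n-butyric acid (4 mM) and TPA (32 pmol, 20 ng/mL) in DMSO, plus compound in DMSO dosed as mol ratio to TPA. EA-positive cells in smears were detected by indirect immunofluorescence with high-titer EBV-EA-positive nasopharyngeal carcinoma patient sera. At least 500 cells were counted, experiments were run twice, and values are expressed relative to TPA alone (100%).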

Raji [2] = test: Inhibition of 12-O-tetradecanoylphorbol-13-acetate induced EBV-early antigen activation in human Raji cells assessed as EA induction at 100 molar ratio by immunofluorescence assay relative to TPA; design: scale not given: the % may be the effect or the level left; conditions: human gammaherpesvirus 4; method in brief: as §1
Raji [3] = test: Inhibition of 12-O-tetradecanoylphorbol-13-acetate induced EBV-early antigen activation in human Raji cells assessed as EA induction at 500 molar ratio by immunofluorescence assay relative to TPA; design: scale not given: the % may be the effect or the level left; conditions: human gammaherpesvirus 4; method in brief: as §1
Raji [4] = test: Inhibition of 12-O-tetradecanoylphorbol-13-acetate induced EBV-early antigen activation in human Raji cells assessed as EA induction at 1000 molar ratio by immunofluorescence assay relative to TPA; design: scale not given: the % may be the effect or the level left; conditions: human gammaherpesvirus 4; method in brief: as §1
[5] = Cytotoxicity against human Raji cells assessed as cell viability at 1000 molar ratio; conditions: read-out: Activity

Row | Compound | Activity (Raji [1]) | Activity (Raji [2]) | Activity (Raji [3]) | Activity (Raji [4]) | viability at 1000 molar ratio [5]
1 | C=C(CC[C@@H](C)[C@H]1CC[C@@]2(C)C3=C(CC[C@]12C)[C@@]1(C)CC[C@H](O)[C@@H](C)[C@@H]1CC3)C(C)C [OBTUSIFOLIOL] | 95.8% | 77.4% | 30.2% | 0% | 70%
2 | CC1(C)CC[C@]2(C(=O)O)CC[C@]3(C)C(=CC[C@@H]4[C@@]5(C)CC[C@H](O)C(C)(C)[C@@H]5CC[C@]43C)[C@@H]2C1 [OLEANOLIC_ACID] | 93.7% | 72.5% | 22.4% | 12.7% | 70%
3 | C=C(CC[C@@H](C)[C@H]1CC[C@@]2(C)C3=C(C(=O)C[C@]12C)[C@@]1(C)CC[C@H](O)[C@@H](C)[C@@H]1CC3=O)C(C)C | 91.9% | 70.4% | 22.5% | 0% | 70%
4 | C=C(CC[C@@H](C)[C@H]1CC[C@@]2(C)C3=C(C(=O)C[C@]12C)[C@@]1(C)CC[C@H](O)[C@@H](C)[C@@H]1CC3)C(C)C | 92.8% | 72.4% | 23.6% | 0% | 70%
5 | C=C(CC[C@@H](C)[C@H]1CC[C@@]2(C)C3=CC[C@H]4[C@H](C)[C@@H](O)CC[C@]4(C)C3=CC[C@]12C)C(C)C | 92.4% | 74.9% | 27.3% | 0% | 70%
